PMC4267758 (Journal of molecular biology, 2014)
Read-outs that look alike come from different tables or passages of the source.

B1: paxillin^212–282: paxillin construct LD3–LD4 (protein)
chain: EDVRPSVESLLDELESSVPSPVPAITVSQGEVSSPQRVNASQQQTRISASSATRELDELMASLSDFKFMAQGK
B2: paxillin^133–242: paxillin construct LD2–LD3 (protein)
chain: MTSTSLGSNLSELDRLLLELNAVQHNPPSGFSADEVSRSPSLPNVTGPHYVIPESSSSAGGKAAPPTKEKPKRNGGRGIEDVRPSVESLLDELESSVPSPVPAITVSQGE
B3: paxillin^133–290 (LD2–LD4 region of chicken paxillin) (domain or fragment, UniProt P49024 133-290, looked up)
chain: MTSTSLGSNLSELDRLLLELNAVQHNPPSGFSADEVSRSPSLPNVTGPHYVIPESSSSAGGKAAPPTKEKPKRNGGRGIEDVRPSVESLLDELESSVPSPVPAITVSQGEVSSPQRVNASQQQTRISASSATRELDELMASLSDFKFMAQGKAGGSSS
B4: paxillin^133–290: chicken paxillin residues 133–290, truncated construct comprising LD motifs 2, 3 and 4, N-terminal His-tag (protein)
chain: B3 chain
modifications: left off: His-tag, N-terminal, kept
B5: Pyk2 focal adhesion-targeting (Pyk2-FAT) domain (domain or fragment, human, UniProt Q14289 871-1005, looked up)
chain: ANLDRTDDLVYLNVMELVRAVLELKNELCQLPPEGYVVVVKNVGLTLRKLIGSVDDLLPSLPSSSRTEIEGTQKLLNKDLAELINKMRLAQQNAVTSLSEECKRQMLTASHTLAVDAKNLLDAVDQAKVLANLAH
B6: Pyk2-FAT: FAT domain of human Pyk2 (residues 871–1005), N-terminal His6-tag (protein)
chain: B5 chain
modifications: left off: His6, N-terminal, state not stated

What was measured:
Pyk2-FAT [1] = assay: Isothermal titration calorimetry; type: binding, human; conditions: for binding to Pyk2-FAT (qualitative, ITC): 20 mM MES, pH 6.2, 25°C
Procedure, shortened: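 Human Pyk2 FAT domain (residues 871–1005) with an N-terminal His6 tag, expressed in E. coli BL21(DE3) and purified by Ni-affinity then gel filtration. The cell held 10 μM protein in 20 mM MES, pH 6.2. The syringe held chicken paxillin LD-motif peptides (100 μM) or the His-tagged paxillin 133–290 fragment (50 μM). Solutions degassed; 2 μl injections, 120 s apart, at 25°C. Ligand-into-buffer heats subtracted. Fits used one-site or two-site sequential models. Run in duplicate.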

[2] = system: FAT-like domain from G-protein-coupled receptor kinase-interacting protein 1 (GIT1); conditions: ref [41]; cited from earlier work
Pyk2-FAT [3] = assay: Sedimentation equilibrium AUC; type: binding, human; conditions: AUC-SE; for Kd: two site hetero-association model (A+B+B↔ABB), 1:2 Pyk2-FAT to peptide, 20 mM MES, pH 6.2, 4 °C, Monte Carlo error, 500 iterations, confidence level 0.68
Procedure, shortened: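 Sedimentation equilibrium at 4 °C in 20 mM MES, 50 mM NaCl, pH 6.2. Rotor speeds 18.4, 26.9 and 46k rpm, equilibrium reached at 30, 26 and 18 h. Loading 35–96 μM. Absorbance read at 280 and 230 nm, 0.001 cm radial steps, 20 replicates per point. Global least-squares fit across speeds to the A+B+B↔ABB model.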

FAK-FAT = conditions: cited from earlier work
Pyk2-FAT [4] = assay: Steady-state 1H-15N heteronuclear NOE; set-up: species or system human; conditions: 600 MHz, 305 K; relative to free Pyk2-FAT, loop regions
Procedure, shortened: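 Steady-state 1H-15N heteronuclear NOE was measured at 600 MHz, 305 K on 15N-labelled Pyk2-FAT, free and bound to LD-motif peptide. Protein was at 400–500 μM in 20 mM MES pH 6.2. NOE values were taken as peak-intensity ratios of 1H-saturated to unsaturated spectra.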

Pyk2-FAT [5] = assay: H/D exchange NMR of Pyk2-FAT complexes; set-up: species or system human; conditions: H/D exchange in D2O, fast 15N-HSQC, up to 10 h
Procedure, shortened: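 15N-labelled Pyk2-FAT complexes (400–500 μM, 20 mM MES pH 6.2) were lyophilized and rehydrated in D2O. FAST 1H-15N HSQC spectra were recorded at intervals up to 10 h at 305 K. HSQC spectra in H2O before and after exchange checked structural integrity.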

Pyk2-FAT [6] = assay: NMR titration / chemical shift perturbation of 15N-labeled Pyk2-FAT; type: binding, human; conditions: 15N-HSQC/TROSY titration, Pyk2-FAT:ligand 1:0.2 to 1:2, 20 mM MES, pH 6.2, 305K
Procedure, shortened: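 15N-labeled Pyk2-FAT (400–500 μM in 20 mM MES, pH 6.2) titrated at 305 K with chicken LD peptides at protein:peptide ratios of 1:0.2 to 1:2. Peptide stocks were in dialysis buffer, pH readjusted to 6.2. 15N-HSQC spectra recorded at 600/800 MHz. Weighted shift Δav = [(ΔH² + (ΔN/5)²)/2]^1/2. For PRE, MTSL-labeled peptides were added at 1:0.2 and Iox/Ired taken after ascorbate reduction.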

[7] = biological target: B5; assay: AUC
[8] = biological target: B5; assay: ITC
Pyk2-FAT [9] = assay: Reverse NMR titration: unlabeled Pyk2-FAT added to 15N-labeled paxillin ligand; type: binding, human; conditions: 1H-15N HSQC/TROSY, ratios up to 1:2, 20 mM MES, pH 6.2
Procedure, shortened: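 Unlabelled Pyk2-FAT was titrated into a 15N-labelled ligand in 20 mM MES pH 6.2, with 15N-1H HSQC spectra at 600/800 MHz and 305 K. Ligands were an expressed chicken paxillin 139–163 peptide or His-tagged chicken paxillin 133–290. […] Ratios were 1:0.2–1:2.0.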

[10] = Sedimentation velocity AUC; type: physicochemical; conditions: for percentage protein amount in c(s) peak: 20 °C, 50,000 rpm; for f/f0 (weight-average frictional ratio): best-fit from c(s) distribution, 20 °C
Procedure, shortened: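 Sedimentation velocity at 50,000 rpm and 20°C in 20 mM MES, pH 6.2, with or without 50 mM NaCl. Partial specific volumes calculated from sequence. Rayleigh interference scans taken every 1.0 min over 10 h. Data fitted to a c(s) distribution model. The s-value is the ordinate maximum of each c(s) peak; percentage protein amount is reported per peak.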

[11] = biological target: B3; assay: AUC
[12] = biological target: B3; assay: ITC

LD3: paxillin derived peptide LD3 (chicken paxillin; residues 217–237), chemically synthesized (SVESLLDELESSVPSPVPAIT)
binding to Pyk2-FAT (qualitative, ITC) (Pyk2-FAT [1]): very weak compared to LD2 and LD4 peptides

LD4: paxillin derived peptide LD4 (chicken paxillin; residues 262–278), chemically synthesized (SATRELDELMASLSDFK)
binding site on GIT1 FAT-like domain [2]: located exclusively at the H1/H4 surface
global free energy difference between first and second sites (ΔGAB and ΔGABB) (Pyk2-FAT [3]; 1:2 stoichiometry, two-site hetero-association model): -0.77 kcal/mol
Delta G, single site (1:1) (Pyk2-FAT [3]; single site hetero-association model, T = 277.149994K, RT = 0.551kcal/mol): -7.52 kcal/mol
Delta G, first binding site (1:2) (Pyk2-FAT [3]; two site hetero-association model, first site, T = 277.149994K, RT = 0.551kcal/mol): -7.47 kcal/mol
Delta G, second binding site (both occupied) (Pyk2-FAT [3]; two site hetero-association model, second site, T = 277.149994K, RT = 0.551kcal/mol): -6.70 kcal/mol
Kd (Pyk2-FAT [3]; read-out: KAB (first site), 1:2 stoichiometry): 1.29 ± 0.09 µM
Kd (Pyk2-FAT [3]; read-out: KABB (second site), 1:2 stoichiometry): 5.18 ± 0.36 µM
affinity preference for H2/H3 site over H1/H4 site of Pyk2-FAT (Pyk2-FAT [1]; from ITC and AUC studies): 5 fold
preferred binding site on FAK-FAT (FAK-FAT; ref [39] (b5), [39], [40]): binds to the H2/H3 site
LD4 binding to the FAK FAT H1/H4 site (FAK-FAT; ref [40]): defective
steady-state 1H-15N NOE of Pyk2-FAT amides upon ligand binding (Pyk2-FAT [4]): significantly increased relative to free Pyk2-FAT
amide H/D exchange protection of Pyk2-FAT in complex (Pyk2-FAT [5]): residues from H2/H3 and H1/H4 were protected even after 10 hrs
binding sites / site preference on Pyk2-FAT by NMR (Pyk2-FAT [6]): H2/H3 is the stronger binding site

B1
binding to Pyk2-FAT (qualitative, ITC) (Pyk2-FAT [1]): two-site sequential binding model

B2
binding to Pyk2-FAT (qualitative, ITC) (Pyk2-FAT [1]): two-site sequential binding model

SATRELDELMASLSDFK (peptide, UniProt P49024 262-278, looked up) [paxillin LD4 peptide (chicken paxillin residues 262-278)]
Kd [7]: 1170 nM
dH, first site [8]: -2.8 ± 0.2 kcal/mol
dH, second site [8]: 0.9 ± 0.3 kcal/mol

B3
dH [8]: -5 ± 0.1 kcal/mol
stoichiometry N [8]: 1.2

B4
increase of binding affinity for FAK FAT relative to LD2 or LD4 peptides alone (FAK-FAT; similar paxillin^133–290 construct, ref [35]): 10 fold
effect of unlabeled Pyk2-FAT on resonances of 15N-labeled ligand (Pyk2-FAT [9]): several peaks from the LD2 and LD4 regions disappeared beyond detection
oligomerization state of unbound protein [10]: appears to form some soluble associated species (oligomers) of undetermined stoichiometry’s, but the main species appears to be a monomer
percentage protein amount in c(s) peak [10]: 48%
f/f0 (weight-average frictional ratio) [10]: 1.70
f/f0 (weight-average frictional ratio) ([10]; listed as paxillin): 1.7
apparent molecular mass of the 1:1 complex ([10]; theoretical 33,706 Da): 30.20 kDa
binding sites / site preference on Pyk2-FAT by NMR (Pyk2-FAT [6]): binding preference for H2/H3

B5
Kd [11]: 400 nM
Kd [12]: 1800 ± 100 nM

B6
percentage protein amount in c(s) peak [10]: 99%
f/f0 (weight-average frictional ratio) [10]: 1.34

GSNLSELDRLLLELNAVQHNPPSGF (peptide, UniProt P49024 139-163, looked up) [paxillin LD2 peptide (chicken paxillin residues 139-163)]
dH, first site [8]: -2.4 ± 0.1 kcal/mol
dH, second site [8]: 0.3 ± 0.1 kcal/mol
